# EP2 modulator = modulates human prostaglandin E2 receptor EP2 signaling | actives 0.83% (n = 260,000) | AID 940 | induction, % at 25 µM | EP2-expressing cells, cAMP HTRF FRET, PGE2 co-stimulation | P43116;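 active means compounds whose cAMP rise, as percent of the full-agonist control response, exceeds 60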;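 further: rat C6 glioma line stably carrying human EP2 under a CMV promoter; the protocol text gives 20 µM as final concentration; 100% = response of wells given 1 µM PGE2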
# FXIIa inh 1536 = inhibitors of human coagulation factor XIIa; purified FXIIa, Boc-QGR-AMC fluorogenic substrate, 2 h; inhibition, % at 5 µM; actives 0.3% (n = 220,000); AID 800; in the data active means inhibition above about 40%;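 further: 0% = enzyme with no compound and 100% = blank without enzyme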
# KLK5 inh = blocks human kallikrein 5 protease activity; recombinant hK5, fluorogenic AMC substrate cleavage; Q9Y337; inhibition, % at 5 µM; AID 873; actives 0.59% (n = 210,000);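 active means inhibition of 40% or more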;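 further: 0% = enzyme controls without compound and 100% = no-enzyme blanks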
# PGE2 EP2 inh = EP2 receptor (human) inhibition. C6 glioma cells expressing human EP2, cAMP TR-FRET; cells stimulated with saturating PGE2. inhibition, % at 25 µM. actives 0.52% (n = 260,000);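 active means percent inhibition above 40 after rounding to a whole number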;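 further: rat C6 glioma host cells with rolipram phosphodiesterase inhibitor present; the protocol text gives 20 µM as final concentration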
# FXIa inh 1536 = inhibitors of human coagulation factor XIa; P03951; purified FXIa, Boc-Glu-Ala-Arg-AMC fluorogenic substrate; inhibition, % at 5 µM; actives 0.14% (n = 220,000); AID 798;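 active means inhibition of at least 40%; inactive means inhibition below 40%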;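 further: fluorescence of freed AMC excited at 355 nm; 0% = enzyme without compound and 100% = no enzyme blank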
# Target sequence (P03951 19-387 limits assumed): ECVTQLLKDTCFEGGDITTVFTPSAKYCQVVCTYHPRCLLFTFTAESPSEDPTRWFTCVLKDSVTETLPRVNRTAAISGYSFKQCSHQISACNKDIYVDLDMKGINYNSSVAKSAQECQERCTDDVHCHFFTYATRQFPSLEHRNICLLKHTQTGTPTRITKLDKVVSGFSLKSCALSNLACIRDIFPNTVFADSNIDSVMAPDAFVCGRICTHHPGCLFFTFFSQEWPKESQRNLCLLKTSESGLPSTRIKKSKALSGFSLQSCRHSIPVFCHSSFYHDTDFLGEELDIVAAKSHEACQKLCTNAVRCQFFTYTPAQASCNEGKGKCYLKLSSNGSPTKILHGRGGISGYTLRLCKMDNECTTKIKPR
# Target sequence (P03951 388-625 limits assumed): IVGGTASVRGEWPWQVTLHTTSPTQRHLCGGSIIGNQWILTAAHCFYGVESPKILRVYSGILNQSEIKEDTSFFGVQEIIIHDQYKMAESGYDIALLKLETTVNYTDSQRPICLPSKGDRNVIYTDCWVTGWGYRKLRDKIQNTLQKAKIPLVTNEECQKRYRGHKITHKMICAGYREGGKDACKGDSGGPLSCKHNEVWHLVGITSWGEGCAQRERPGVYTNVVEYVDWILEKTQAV
# Thrombin inh = blocks human thrombin protease activity; P00734; alpha-thrombin, Boc-VPR-AMC fluorogenic substrate cleavage; inhibition, % at 5 µM; actives 0.26% (n = 220,000);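 active means inhibition at or above 40%; inactive means inhibition below 40%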;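 further: 0% = enzyme with no compound and 100% = wells without enzyme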
#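 Material: human alpha-thrombin protein; Also added: Boc-VPR-AMC substrate, 15 µM final; Timing: enzyme reaction carried out at room temperature; Signal: fluorescence, ex 355 nm, em 460 nm; Measure: % inhibition of thrombin; Controls: enzyme without compound as high, wells lacking enzyme as low.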
# Starred values were filed as active, the others as inactive; x = no result given; ! = not confirmed by another sample. Sampled rows, rich in hits. Any-hit rate of the full collection: about 2.1%.
SMILES,EP2 modulator,FXIIa inh 1536,KLK5 inh,PGE2 EP2 inh,FXIa inh 1536,Thrombin inh
O=C(O)/C=C/c1cn(-c2ccccc2)nc1-c1cc2ccccc2oc1=O,-3.6,6.0,-6.8,1.5,6.5,1.7
Cc1ccc(C(=O)c2no[n+]([O-])c2C(=O)c2ccc(C)cc2)cc1,-45.0,14.6,-8.6,49.8*,9.8,0.0
O=C1C=C(NCc2ccc(Cl)cc2)CCC1,21.9,22.9,49.7*,2.7,5.5,14.2
O=C(NNC1=NCCCCC1)Nc1cccc(Cl)c1,-34.6,41.6*,23.9,17.6,46.6*,40.1*
Cc1cc(C)n2nc(SCC(=O)Nc3ccc(F)cc3)nc2n1,10.7,41.5*,-17.4,3.2,17.4,-4.5
Cc1ccccc1OCC(=O)NCC(=O)OCC(=O)c1cccs1,-32.7,x,x,10.4,x,x
c1cncc(-c2csc(NCc3ccco3)n2)c1,11.9,45.7*,11.2,-0.1,15.3,1.4
CC1(C)Cc2ccccc2-c2nc3n(c(=O)c21)CCCS3,63.8*,1.6,-0.6,7.7,-2.7,-11.1
Nc1ccc2nc(-c3cccs3)[nH]c2c1,4.3,-24.6,-48.0,93.3*,-13.7,-11.2
CCC(C)NC(=O)c1cnc2n(c1=O)CCS2 (stereo not given),1.8,16.9,0.4,11.8,9.1,-0.9
COc1ccc2[nH]c(=O)c(CN(Cc3ccc(C)cc3)C(=O)NC3CCCCC3)cc2c1,0.6,x,x,16.7,x,x
COc1cccc(-c2cc(C(=O)Nc3c(C)nn(Cc4ccccc4)c3C)no2)c1,-26.6,9.6,55.4*,6.8,9.7,41.2*
COc1ccc(C(=O)CSc2nnc(CCc3ccccc3)n2-c2ccccc2)cc1,40.2,17.8,-6.5,5.7,4.8,5.8
COc1ccc(C(=O)NC(=S)Nc2ccc(S(=O)(=O)Nc3nc(C)cc(C)n3)cc2)cc1,-98.4,x,x,69.8*,x,x
COc1cc(COCC(O)CN2CCOCC2)cc(OC)c1OC (stereo not given),8.7,44.7*,-7.2,9.6,8.6,-8.4
O=C(O)c1cc([N+](=O)[O-])ccc1C(=O)Nc1ccccc1,61.2*,1.7,-6.2,3.9,-6.3,-6.9
Cc1nn(C)c(C)c1NC(=O)CN1N=C(c2ccccc2)Cn2c(cc3sccc32)C1=O,-19.1,x,x,x,x,x
CCCOc1cccc(OCCSc2nc(C)cc(=O)[nH]2)c1,47.1,-1.2,-12.7,3.8,-8.4,-2.2
O=C(c1ccccc1)c1coc2ccc(O)c(CN3CCOCC3)c12,-8.3,6.4,-26.3,9.0,-13.5,-3.7
COc1ccc2c(c1)O[C@@H](c1cccc(C(F)(F)F)c1)[C@H](OC(=O)NCCc1ccc(OC)c(OC)c1)C2=O,39.3,12.6,-9.4,x,3.4,2.2
COc1ccccc1/C=c1\sc2nc(-c3ccco3)nn2c1=O,22.1,11.9,-5.8,6.8,3.6,1.3
Cc1cc(NC(=O)CCN2C(=O)/C(=C/c3ccccc3F)SC2=S)no1,-5.1,95.3*,-0.8,1.7,2.1,-8.2
CCc1ccc[n+](-c2[nH]c(=O)sc2/C=N/N=C(\N)[O-])c1,-40.3,22.9,29.8,7.0,42.3*,24.7
CC(C)(C)c1nc(SCC(=O)c2ccc(F)cc2)c2ccccc2n1,69.5*,x,x,6.6,x,x
C[C@H]1C[C@@H]2[C@@H]3CCC4=CC(=O)C=C[C@@]4(C)[C@@]3(Cl)[C@H](Cl)C[C@@]2(C)[C@]1(O)C(=O)COP(=O)(O)O,15.7,x,x,40.7*,x,x
SMILES,EP2 modulator,FXIIa inh 1536,KLK5 inh,PGE2 EP2 inh,FXIa inh 1536,Thrombin inh
O=C(NCc1cccc(Cl)c1)c1cccc(C(F)(F)F)c1,-13.9,9.5,-21.8,6.8,5.2,-0.6
Oc1c(C=Nc2ccccc2)sc(=S)n1C1CCCCC1,-6.4,x,x,9.1,x,x
CCC(=O)N(Cc1ccccc1Cl)Cc1cc2cccc(C)c2n2nnnc12,-23.2,x,x,5.0,x,x
COc1ccc(-c2csc(N3C(=O)C4C5c6ccccc6C(c6ccccc65)C4C3=O)n2)cc1 (stereo not given),21.5,17.2,62.3*,4.7,10.3,23.2
Cc1ccc(NC(=O)c2cccc(N3C(=O)C4C5CCC(C5)C4C3=O)c2)c(C)c1 (stereo not given),-0.6,4.7,0.0,1.4,12.7,2.1
O=C(NCc1ccccc1Cl)c1cccc(C(F)(F)F)c1,22.4,13.5,40.6*,1.6,-2.2,39.9
CCCc1cc(NC2CCCCC2)n2ncnc2n1,21.9,x,x,16.0,x,x
CN(Cc1ccccc1)CC(O)c1ccc2c(c1)CCCN2C(=O)c1ccccc1F (stereo not given),-55.0,x,x,14.7,x,x
Cc1ccsc1C(=O)NNC(=O)C1CC=CCC1C(=O)O (stereo not given),12.2,12.1,54.8*,3.5,10.7,23.2
CCCSc1nc(N2CCOCC2)c2c(c1C#N)CC(C)(C)SC2,64.6*,-12.4,-25.1,12.7,-6.5,-11.5
S=C(Nc1ccc(Cl)cc1)NC1CC2CCCC(C1)N2C1CC1 (stereo not given),-95.8,-2.3,-24.1,47.8*!,-5.2,-30.9
C[C@H]1[C@H](O)[C@@H](C)C=CC=CC=CC=CC=CC=CC=C[C@H](O[C@H]2O[C@@H](C)[C@H](O)[C@@H](N)[C@@H]2O)C[C@@H]2O[C@@](O)(C[C@@H](O)C[C@@H](O)[C@@H](O)CC[C@@H](O)C[C@@H](O)CC(=O)O[C@H]1C)C[C@H](O)[C@H]2C(=O)O,-9.8,x,x,42.5*,x,x
O=C(NCCCN1CCN(CCCNC(=O)c2cc([N+](=O)[O-])ccc2Cl)CC1)c1cc([N+](=O)[O-])ccc1Cl,8.0,4.8,43.0*,5.1,1.5,18.6
CCN1/C(=C/c2ccc3ccccc3[n+]2C)Sc2cc(C)ccc21,-55.5,x,x,51.9*,x,x
O=C(NC(=S)NCCN1CCOCC1)c1ccccc1Cl,64.3*,3.9,-10.9,7.1,-4.6,-9.0
CCOc1ccc2nc(SCC(=O)N3CCCc4ccccc43)sc2c1,42.0,8.3,-6.7,3.8,15.4,1.0
CN(C(=O)COC(=O)CNC(=O)c1ccccc1Cl)c1ccccc1,34.9,1.1,-10.0,4.2,-5.8,-1.7
O=C(N1CCC(c2cccnc2)CC1)C1(c2cccc(F)c2)CCCC1,-7.3,x,x,6.5,x,x
Nc1sc2c(c1C(=O)c1ccc(Cl)cc1)CCC2,82.9*,x,x,15.3,x,x
Cc1ccc(C)c(NNC(=O)C(=O)NNc2cc(C)ccc2C)c1,-2.9,34.9,21.1,13.4,6.1,2.2
c1cc[n+](CC2OCc3ccccc3CO2)cc1,9.1,x,x,10.4,x,x
Cc1ccc2cc(CN(C(=O)c3ccccc3C)C3CCCCC3)c(=O)[nH]c2c1,-6.0,x,x,15.3,x,x

# Compound activity from PubChem.
